Assay [1] has as its target T1, Tyrosine-protein phosphatase non-receptor type 1 (Homo sapiens, UniProt P18031).
T1 sequence (P18031 whole entry): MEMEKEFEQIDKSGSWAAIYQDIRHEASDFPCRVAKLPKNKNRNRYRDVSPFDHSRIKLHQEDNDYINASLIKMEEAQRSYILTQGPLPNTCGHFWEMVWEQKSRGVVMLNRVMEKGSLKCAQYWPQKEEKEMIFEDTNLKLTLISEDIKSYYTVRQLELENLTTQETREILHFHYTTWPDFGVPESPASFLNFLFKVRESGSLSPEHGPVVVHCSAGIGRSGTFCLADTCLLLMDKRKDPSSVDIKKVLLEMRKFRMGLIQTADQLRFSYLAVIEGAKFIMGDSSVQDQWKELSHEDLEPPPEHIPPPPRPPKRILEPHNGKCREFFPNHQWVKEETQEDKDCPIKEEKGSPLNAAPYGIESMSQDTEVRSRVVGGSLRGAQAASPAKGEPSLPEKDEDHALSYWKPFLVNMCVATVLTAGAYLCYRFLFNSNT
The experiment in a line: Inhibition of PTP1B. Put shortly: (§1)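 Enzymes expressed in E. coli and purified: native PTP1B at 2.1 µg/mL, SHP-1 catalytic domain at 5 µg/mL. Buffer 100 mM Hepes, 5 mM EDTA, pH 7.0, 37 °C. Enzyme preincubated 10 min with inhibitor in DMSO, then 2 mM pNPP (final) added. Reaction 3 min, quenched with NaOH, p-nitrophenol read at 405 nm. IC50 taken over a range of inhibitor concentrations.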

Assay [2] addresses T2, Tyrosine-protein phosphatase 1 (Saccharomyces cerevisiae S288c, UniProt P25044).
T2 sequence (P25044 whole entry): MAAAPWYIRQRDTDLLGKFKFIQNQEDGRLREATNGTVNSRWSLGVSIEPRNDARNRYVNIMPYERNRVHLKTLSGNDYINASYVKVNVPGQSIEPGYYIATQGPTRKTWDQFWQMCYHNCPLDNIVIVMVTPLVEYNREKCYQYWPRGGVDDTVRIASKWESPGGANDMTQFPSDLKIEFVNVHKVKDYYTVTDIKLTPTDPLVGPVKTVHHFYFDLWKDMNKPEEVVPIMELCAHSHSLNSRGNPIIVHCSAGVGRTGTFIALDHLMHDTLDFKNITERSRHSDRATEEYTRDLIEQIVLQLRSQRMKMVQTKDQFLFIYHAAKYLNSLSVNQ
The assay can be described thus: Inhibition of yeast PTP1. Put shortly:
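Yeast PTPase YPTP1 at 30 ng/mL. pNPP hydrolysis at 37 °C, pH 7.0 Hepes/EDTA buffer, 10 min inhibitor preincubation, 2 mM pNPP final, 3 min reaction, NaOH stop, A405. IC50 derived from activity across inhibitor concentrations.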

The target of assay [3] is T3, Tyrosine-protein phosphatase non-receptor type 2 (Homo sapiens, UniProt P17706).
T3 sequence (P17706 whole entry): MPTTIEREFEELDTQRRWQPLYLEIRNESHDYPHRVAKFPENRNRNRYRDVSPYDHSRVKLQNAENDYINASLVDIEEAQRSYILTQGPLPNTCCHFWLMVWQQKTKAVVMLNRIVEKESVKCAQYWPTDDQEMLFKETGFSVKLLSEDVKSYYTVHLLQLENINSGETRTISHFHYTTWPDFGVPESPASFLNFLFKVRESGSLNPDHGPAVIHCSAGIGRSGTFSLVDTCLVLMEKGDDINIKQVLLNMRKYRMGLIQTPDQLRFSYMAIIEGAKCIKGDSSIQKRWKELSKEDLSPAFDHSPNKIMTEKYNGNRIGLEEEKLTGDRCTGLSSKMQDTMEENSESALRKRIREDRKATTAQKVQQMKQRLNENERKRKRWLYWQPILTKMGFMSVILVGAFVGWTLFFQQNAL
The experiment in a line: Inhibition of TC-PTP. Put shortly:
(§2)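 Commercial LAR-D1 (membrane-proximal catalytic domain) and TC-PTP, each at 33 U/mL. Run at 37 °C in 100 mM Hepes, 5 mM EDTA, pH 7.0. Inhibitor in DMSO preincubated 10 min before 2 mM pNPP (final) added. After 3 min, quenched with NaOH and A405 read. IC50 from a range of inhibitor concentrations.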

The nature of assay [4]: Inhibition of LAR-D1. Further details: species or system Homo sapiens. Put shortly:
as §2

Assay [5] addresses Tyrosine-protein phosphatase non-receptor type 6 (Homo sapiens, UniProt P29350). The experiment in a line: Inhibition of SHP-1 catalytic domain. Put shortly:
as §1

In assay [6] the test system is Mus musculus. The assay can be described thus: Effect on total cholesterol in HFD-fed C57BL/6J Jms Slc DIO mouse plasma at 5 g/kg of diet after 28 days. In kind it is functional. Put shortly:
(§3)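 DIO mice (HFD 8 weeks, then drug in powdered HFD at 5 g/kg diet for 4 weeks) fasted 8 h at the end. Secobarbital 40 mg/kg ip, cardiac-puncture blood into EDTA, plasma spun at 5000g, 10 min, 4 °C and frozen. Enzymatic colour kits, 37 °C. Glucose: 5 min, A505. TG and cholesterol: 5 min, A600. NEFA: 20 min, A550. Means ± SEM, n = 8–9.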

In assay [7] the test system is Mus musculus. The experiment in a line: Effect on glucose level in HFD-fed C57BL/6J Jms Slc DIO mouse plasma at 5 g/kg of diet after 28 days. Type of assay: functional. Put shortly:
as §3

For assay [8], the system named is Mus musculus. The assay can be described thus: Effect on liver weight in HFD-fed C57BL/6J Jms Slc DIO mouse at 5 g/kg of diet after 28 days. In kind it is functional. Put shortly: (§4)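 Male C57BL/6J Jms Slc mice (4 weeks old, 17–19 g), acclimatized 1 week on LFD, then HFD for 8 weeks to induce obesity. Next 4 weeks on powdered HFD with compound kneaded in at 5 g/kg diet (0.5% w/w), dissolved with 2 equiv NaOH in water. Vehicle diet was kneaded with the same volume of water. n = 9/group, LFD lean control n = 8. Body weight recorded every other day. Means ± SEM.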

Assay [9] has as its system Mus musculus. The experiment in a line: Effect on nonesterified fatty acid level in HFD-fed C57BL/6J Jms Slc DIO mouse plasma at 5 g/kg of diet after 28 days. Type of assay: functional. Put shortly:
as §3

The test system of assay [10] is Mus musculus. The experiment in a line: Effect on triglyceride level in HFD-fed C57BL/6J Jms Slc DIO mouse plasma at 5 g/kg of diet after 28 days. Type of assay: functional. Put shortly: as §3
The test system of assay [11] is Mus musculus. The assay can be described thus: Effect on adipose retroperitoneal tissue weight in HFD-fed C57BL/6J Jms Slc DIO mouse at 5 g/kg of diet after 28 days. Type of assay: functional. Put shortly:
as §4

The subject of assay [12] is Mus musculus. The experiment in a line: Effect on body weight in HFD-fed C57BL/6J Jms Slc DIO mouse at 5 g/kg of diet after 28 days. In kind it is functional. Put shortly: as §4
Assay [13] has as its system Mus musculus. The assay can be described thus: Effect on adipose epididymal tissue weight in HFD-fed C57BL/6J Jms Slc DIO mouse at 5 g/kg of diet after 28 days. Type of assay: functional. Put shortly:
as §4

pIC50, pKi: −log10 of the molar value.

Tyrosine-protein phosphatase non-receptor type 6, sequence (P29350 whole entry, the tested form may be a part): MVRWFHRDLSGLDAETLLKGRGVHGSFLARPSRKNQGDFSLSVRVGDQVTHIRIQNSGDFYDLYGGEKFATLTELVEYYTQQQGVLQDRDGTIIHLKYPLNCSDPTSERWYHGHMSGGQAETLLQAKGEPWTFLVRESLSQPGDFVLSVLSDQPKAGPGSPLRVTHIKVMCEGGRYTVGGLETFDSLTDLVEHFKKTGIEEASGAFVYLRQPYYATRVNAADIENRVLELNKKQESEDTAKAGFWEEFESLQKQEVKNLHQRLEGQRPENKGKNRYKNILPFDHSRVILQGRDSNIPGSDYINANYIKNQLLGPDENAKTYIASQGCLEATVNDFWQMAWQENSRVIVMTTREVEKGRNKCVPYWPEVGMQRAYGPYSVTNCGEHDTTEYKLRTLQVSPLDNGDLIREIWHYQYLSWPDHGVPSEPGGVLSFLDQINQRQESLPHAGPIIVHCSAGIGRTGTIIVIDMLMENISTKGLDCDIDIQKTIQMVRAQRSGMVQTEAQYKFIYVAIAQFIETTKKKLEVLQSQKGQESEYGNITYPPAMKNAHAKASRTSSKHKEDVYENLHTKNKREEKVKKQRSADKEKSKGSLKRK

One may read the pIC50 as the IC50 on a negative log10 scale, so that one unit is a factor of ten. The low end stands for a high IC50, the high end for a low IC50. In the case of `O=C(O)c1cc(S(=O)(=O)O)ccc1O` [SULFOSALICYLIC], in [1], the pIC50 is less than 3.00.
As to `O=C(O)c1cc(Cc2ccccc2)cc(-c2ccccc2)c1O`, the pIC50 in [2] was 3.57; in assay [1], 4.19; in assay [3], 3.27; in assay [4], less than 2.70; in assay [5], 3.89.
Take `O=C(O)c1cc(Cc2ccccc2)cc(Br)c1O`: the pIC50 in [1] was 3.82.
Same read-out and setting: the figure for `O=C(O)Cc1cc(O)c(CC(=O)O)cc1O` is less than 3.00; for `O=C(O)c1cccc(-c2ccccc2)c1O` it is 3.07.
The same measure, in the same setting: next, `O=C(O)c1cc(-c2ccco2)cc(Cc2cc(-c3ccco3)cc(C(=O)O)c2O)c1O`: 4.17; `O=C(O)c1cc(F)ccc1O`: less than 3.00; `O=C(O)c1cc(-c2ccccc2)cc(Cc2ccccc2)c1O`: 4.24.
Same read-out and setting: the figure for `O=Cc1ccc(O)c(C(=O)O)c1` is less than 3.00.
Turning to `O=C(O)c1cc(-c2ccccc2)ccc1O`, the pIC50 in assay [1] was 2.89.
As to `O=C(O)c1cccc(Cc2ccccc2)c1O`, in assay [1], the pIC50 is 3.39.
Still for that read-out and setting: the figure for `O=C(O)c1cc(F)cc(Cc2cc(F)cc(C(=O)O)c2O)c1O` is 3.67.
On the same count and under the same terms, next, `O=C(O)c1ccc2ccccc2c1O` [CARBOXYNAPHTHOL]: 3.07.
On the same count and under the same terms, the figure for `O=C(O)c1cc(-c2cccs2)cc(Cc2cc(-c3cccs3)cc(C(=O)O)c2O)c1O` is 4.57.
`O=C(O)c1cc(Cc2ccccc2)cc(Cc2ccccc2)c1O`: the pIC50 in [1] was 4.04.
On the same count and under the same terms, next, `O=C(O)c1cc(Br)cc(Cc2cc(Br)cc(C(=O)O)c2O)c1O`: 3.83; `O=C(O)c1cc(-c2ccccc2)cc(-c2ccccc2)c1O`: 4.08; `O=Cc1cc(C(=O)O)c(O)c(C2CCCO2)c1` (stereo not drawn): 3.42.
As for `O=C(O)c1cc(Cc2cc(C(=O)O)c(O)c(-c3ccccc3)c2)cc(-c2ccccc2)c1O`, the Activity in the assay on Mus musculus [6] was determined as 129 mg/dL; in the assay on Mus musculus [7], 300 mg/dL; with Mus musculus [8], 1.03 g; with Mus musculus [9] it was 0.24 mEq/L; in the assay with Mus musculus [10], 42 mg/dL.
Turning to `O=C(O)c1cc(-c2ccccc2)cc(Br)c1O`, in [1], the pIC50 was 3.45.
Still for that read-out and setting: the figure for `O=C(O)c1cc(Br)cc(Cc2ccccc2)c1O` is 3.83; for `O=C(O)c1cc2ccccc2cc1O` it is less than 3.00; for `O=C(O)c1cccc(Br)c1O` it is less than 3.00.
The same measure, in the same setting: next, `O=C(O)c1cc(Cc2ccccc2)ccc1O`: 2.93.
As usually defined, the pKi is −log10 of the Ki, conventionally taken in molar units. Consider `O=C(O)c1cc(-c2ccccc2)cc(Cc2cc(-c3ccccc3)cc(C(=O)O)c2O)c1O`, for which the Activity is 133 mg/dL with Mus musculus [6]; 280 mg/dL in the assay on Mus musculus [7]; 1.07 g with Mus musculus [8]; 0.26 g in the assay with Mus musculus [11]; 0.14 mEq/L in the assay with Mus musculus [9]; 28.9 g in the assay with Mus musculus [12]. The Activity with Mus musculus [13] amounted to 0.83 g; in the assay on Mus musculus [10], 48 mg/dL. Also, the pIC50 in assay [2] is 4.07; in assay [1], 4.72; in [3], 3.81; in assay [4] it was less than 2.70; in [5] it was 4.43. The results for the pKi in assay [1], in assay [3] and in assay [5] were 5.19, 4.05 and 5.01, respectively.

The record behind these values is ChEMBL document CHEMBL1143766, “Mono- and disalicylic acid derivatives: PTP1B inhibitors as potential anti-obesity drugs” (Bioorg Med Chem, 2007).
